Assay results reported in PMC5755971 (Journal of the American Chemical Society, 2017).
Where a SMILES comes first, the peptide text is derived from it. [ ]: non-standard residue; d: D form. Dolaproine = CO[C@@H]([C@@H]1CCCN1)[C@@H](C)C(=O)O; Dil = CC[C@H](C)[C@H](NC)[C@@H](CC(=O)O)OC; NMeV = CN[C@H](C(=O)O)C(C)C

How the values were obtained:
[1] = system: Daudi cells; assay: cytotoxicity assay for ligand-toxin conjugates; type: cell-based; settings: read-out: EC50 (cytotoxicity), 72h, MTT
[2] = system: human CD22; settings: cited from earlier work
[3] = target: T1, hCD22 (Homo sapiens, UniProt P20273); assay: flow cytometry competitive binding assay, Neu5Gc-PAA to hCD22-CHO cells
T1 sequence (P20273 20-847): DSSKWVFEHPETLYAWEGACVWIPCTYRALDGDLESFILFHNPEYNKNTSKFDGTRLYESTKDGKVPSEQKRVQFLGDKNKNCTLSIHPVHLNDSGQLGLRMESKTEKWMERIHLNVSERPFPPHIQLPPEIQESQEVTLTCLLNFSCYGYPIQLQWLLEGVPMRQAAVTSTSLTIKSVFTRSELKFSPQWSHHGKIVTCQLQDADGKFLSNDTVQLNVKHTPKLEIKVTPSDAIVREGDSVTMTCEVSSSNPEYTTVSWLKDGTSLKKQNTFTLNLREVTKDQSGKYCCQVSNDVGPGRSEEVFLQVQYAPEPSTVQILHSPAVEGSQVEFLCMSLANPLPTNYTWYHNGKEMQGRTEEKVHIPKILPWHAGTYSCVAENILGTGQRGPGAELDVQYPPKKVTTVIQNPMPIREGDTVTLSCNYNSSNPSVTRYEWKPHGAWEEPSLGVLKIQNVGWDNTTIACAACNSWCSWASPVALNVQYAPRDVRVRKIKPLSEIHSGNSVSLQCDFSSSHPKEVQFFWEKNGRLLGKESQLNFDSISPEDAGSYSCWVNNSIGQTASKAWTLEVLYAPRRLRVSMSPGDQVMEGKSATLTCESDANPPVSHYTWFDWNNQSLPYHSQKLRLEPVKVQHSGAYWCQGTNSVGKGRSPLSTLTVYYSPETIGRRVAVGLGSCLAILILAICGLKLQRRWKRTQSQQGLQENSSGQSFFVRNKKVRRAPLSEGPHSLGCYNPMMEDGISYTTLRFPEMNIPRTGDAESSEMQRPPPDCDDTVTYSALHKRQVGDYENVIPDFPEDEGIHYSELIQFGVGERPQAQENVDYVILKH
Procedure, shortened: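 Serial dilutions of sialoside ligands, quantified by periodate-resorcinol assay, mixed in cold HBSS/0.5% BSA with biotinylated Neu5Gcα2–6LacNAc-PAA (1 MDa, 1 μg/mL). ~10^6 hCD22-CHO cells added; 40 min, 4 °C, dark. Two washes, then streptavidin-PE (1:1000) for 30 min at 4 °C. Read by flow cytometry. Triplicate titrations; IC50 from curve fit, 0% = no polymer, 100% = polymer without competitor.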

[4] = target: T1, hCD22; settings: equilibrium dialysis at 4° C; cited from earlier work
[5] = system: Daudi cells; assay: uptake of ligand-FITC conjugates by Daudi cells in pure mouse serum; type: cell-based; settings: 60 min, 37 °C
Procedure, shortened: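 FITC-labelled ligand conjugates serially diluted and incubated with ~10^6 Daudi B cells in 100 uL pure mouse serum for 60 min at 37 °C. Cells washed twice in HBSS; uptake read by flow cytometry and curve-fitted.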

For CC[C@H](C)[C@@H]([C@@H](CC(=O)N1CCC[C@H]1[C@H](OC)[C@@H](C)C(=O)N[C@@H](Cc1ccccc1)C(=O)O)OC)N(C)C(=O)[C@@H](NC(=O)[C@@H](NC)C(C)C)C(C)C [MMAF, monomethyl auristatin F] (H-[NMeV]V[Dil][Dolaproine]F-OH), the EC50 [1] was 200 nM.

For CC(=O)NC1C(O)CC(O)(C(=O)O)OC1C(O)C(O)CNC(=O)c1ccc(-c2ccccc2)cc1 (stereo not shown) [1a, 9-N-biphenyl carboxamide-Neu5Ac], the “affinity for human CD22” value [2] is listed as “low micromolar range”.

For Neu5Acα2–6Galβ1–4GlcNAc [6′SLN], the IC50 ([3]; competition with Neu5Gc-PAA, 40 min, 4 °C) is listed as 62 µM and the Kd [4] is listed as 32 µM.

For CC(=O)NC1C(NC(=O)C[C@H](NC(=O)[C@H](C)NC(=O)[C@@H](NC(=O)[C@@H](N)CCCCN)C(C)C)C(=O)N[C@@H](CCCCN)C(=O)N[C@H](C(=O)O)[C@@H](C)O)OC(CO)C(OC2OC(CO)C(OC3OC(COC4OC(CO)C(O)C(O)C4OC4OC(CO)C(OC5OC(COC6(C(=O)[O-])CC(O)C(NC(C)=O)C([C@H](O)[C@H](O)CO)O6)C(O)C(O)C5O)C(O)C4NC(C)=O)C(O)C(OC4OC(CO)C(O)C(O)C4OC4OC(CO)C(OC5OC(COC6(C(=O)[O-])CC(O)C(NC(C)=O)C([C@H](O)[C@H](O)CO)O6)C(O)C(O)C5O)C(O)C4NC(C)=O)C3O)C(O)C2NC(C)=O)C1O.[Na+].[Na+] (stereo partly shown) [SGP], the “fold higher binding affinity for hCD22 compared to the monovalent ligand (6′SLN)” value [3] was “three-fold higher” and the “binding/uptake by Daudi cells” value [5] was “weak or no binding/uptake”.

For O=C(CF)N[C@H]1[C@H]([C@H](O)[C@H](O)CNC(=O)c2cccc(Oc3ccccc3)c2)OC(O)(C(=O)O)C[C@@H]1O (stereo partly shown) [1c, 9-N-m-phenoxybenzamide-Neu5FAc], the “affinity for human CD22” value [2] is listed as “low micromolar range”.
